The source of these data is ChEMBL document CHEMBL1134481, “Development of a pharmacophore model for histamine H3 receptor antagonists, using the newly developed molecular modeling program SLATE” (J Med Chem, 2001).

SMILES strings stand for the structures.

T1 sequence (Q9QYN8 whole entry): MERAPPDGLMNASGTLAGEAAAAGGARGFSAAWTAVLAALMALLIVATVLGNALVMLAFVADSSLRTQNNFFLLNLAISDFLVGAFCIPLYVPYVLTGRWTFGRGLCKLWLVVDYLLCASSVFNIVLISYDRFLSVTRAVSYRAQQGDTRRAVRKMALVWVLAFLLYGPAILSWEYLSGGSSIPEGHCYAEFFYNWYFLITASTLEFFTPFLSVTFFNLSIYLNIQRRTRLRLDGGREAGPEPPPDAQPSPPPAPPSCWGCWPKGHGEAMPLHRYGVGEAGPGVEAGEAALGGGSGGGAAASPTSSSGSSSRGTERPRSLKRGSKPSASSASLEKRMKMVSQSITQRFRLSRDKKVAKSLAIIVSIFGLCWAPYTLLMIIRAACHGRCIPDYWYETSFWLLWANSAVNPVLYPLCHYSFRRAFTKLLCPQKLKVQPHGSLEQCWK
Chain of Histamine H3 receptor (Cavia porcellus, UniProt Q9JI35) (Q9JI35 whole entry): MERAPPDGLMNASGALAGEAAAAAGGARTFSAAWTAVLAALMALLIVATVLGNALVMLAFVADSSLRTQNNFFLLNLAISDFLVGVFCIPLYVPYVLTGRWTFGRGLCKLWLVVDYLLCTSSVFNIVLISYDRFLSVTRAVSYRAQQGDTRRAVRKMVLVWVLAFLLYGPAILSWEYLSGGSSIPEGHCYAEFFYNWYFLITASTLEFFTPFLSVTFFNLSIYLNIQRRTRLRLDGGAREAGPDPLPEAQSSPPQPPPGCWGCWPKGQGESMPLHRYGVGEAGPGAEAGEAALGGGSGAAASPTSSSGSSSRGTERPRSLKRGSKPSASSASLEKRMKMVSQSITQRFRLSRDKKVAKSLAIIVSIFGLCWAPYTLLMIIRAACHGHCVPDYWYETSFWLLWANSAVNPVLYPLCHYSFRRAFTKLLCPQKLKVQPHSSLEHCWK

The first test has as its target Histamine H3 receptor (Cavia porcellus, UniProt Q9JI35). The test is described as follows: Displacement of [3H]Nalpha-methylhistamine from histamine H3 receptors in homogenates of rat cerebral cortex. Type of test: tissue-based. Conditions: read-out: pA2 (converted).
Regarding `Ic1ccc(COCCCc2c[nH]cn2)cc1` [IODOPROXYFAN], the Kb was 5.01 nM.

`S=C(NC1CCCCC1)N1CCC(c2cnc[nH]2)CC1` [THIOPERAMIDE]: the Kb was 1.26 nM.

Turning to `O=C(NCCCc1c[nH]cn1)NC1CCCCC1`, the Kb was 50.1 nM.

`Clc1ccc(CNCCCCCc2c[nH]cn2)cc1`: the Kb was 1.26 nM.

As to `NC(=NCc1ccc(Cl)cc1)SCCCc1cnc[nH]1` [CLOBENPROPIT], the Kb is 0.158 nM.

Regarding `Clc1ccc(Cc2noc(CCCc3cnc[nH]3)n2)cc1`, the Kb is 7.94 nM.

Take `c1nc(CCC2CCNCC2)c[nH]1`: the Kb is 3.98 nM.

The next test has as its target T1, Histamine H3 receptor (Rattus norvegicus, UniProt Q9QYN8). In words: (§1) Ability to displace [3H]Nalpha-methylhistamine from histamine H3 receptors in homogenates of rat cerebral cortex. Type of test: tissue-based.
Settings: not given
In outline: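 Rat cortex membranes were made by homogenizing in Tris/HCl (50 mM, 5 mM MgCl₂, 145 mM NaCl, pH 7.4) and spinning at 800g, then twice at 40000g. Binding used 30 µg protein and 1 nM [³H]-Nα-methylhistamine with 0.1–10 000 nM compound, in 50 mM Na⁺ phosphate pH 7.4, for 40 min at 25 °C. Samples were filtered on PEI-treated GF/C and counted by scintillation. Ki = IC50/(1+[ligand]/Kd).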
As to `O=C(Cc1ccc(Cl)cc1)OCCCc1c[nH]cn1`, the affinity, expressed as Ki, was 14 nM.

Turning to `CC(C)(C)CC#CC1CC1c1cnc[nH]1` (stereo unspecified), the Ki (in general, the dissociation constant of the complex between target and ligand, obtained from inhibition or displacement) was found to be 0.18 nM.

`NC(/C=C/C1CC1c1c[nH]cn1)CC1CCCCC1` (stereo unspecified) showed an inhibitory constant (Ki) of 0.4 nM.

Take `N=C(Cc1ccc(Cc2cnc[nH]2)cc1)NCc1ccc(Cl)cc1`: the affinity corresponds to a Ki of 7 nM.

A further test deals with T1, Histamine H3 receptor. The description is as §1.
Settings: not given
Type of test: tissue-based. In outline: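 Binding used 30 µg protein and 1 nM [³H]-Nα-methylhistamine with 0.1–10 000 nM compound, in 50 mM Na⁺ phosphate pH 7.4, for 40 min at 25 °C. Samples were filtered on PEI-treated GF/C and counted by scintillation. Ki = IC50/(1+[ligand]/Kd).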
Take `C/N=C(/NCc1ccc(Cl)cc1)SCCCc1c[nH]cn1`: affinity was put at a Ki of 3.16 nM.

As to `Clc1ccc(CN=C(NC2CCCCC2)SCCCc2cnc[nH]2)cc1`, the affinity, expressed as Ki, was 0.501 nM.

For the compound `CC/N=C(\NCc1ccc(Cl)cc1)SCCCc1c[nH]cn1`, the affinity corresponds to a Ki of 7.94 nM.

In turn, `c1nc(CCCS/C(=N/C2CCCCC2)NC2CCCCC2)c[nH]1` had a Ki of 12.6 nM.

With `CCCS/C(=N/C)NCc1ccc(Cl)cc1`, the Ki was above 100000 nM.
